B1: Osa-1-4 twister ribozyme (parent)
chain: CCGCCUAACACUGCCAAUGCCGGUCCCAAGCCCGGAUAAAAGUGGAGGGGGCGG

Variants of: B1
Assay: self-cleavage, relative activity (ratio to wild type); higher = more cleavage; co-transcriptional
Procedure, shortened: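 A DNA template was synthesised for a 54-nucleotide twister ribozyme from Oryza sativa, with 97 % wild-type base and 1 % of each other base at each of the 48 positions downstream of the cleavage site. The ribozyme cleaved itself co-transcriptionally during 2 h of in vitro transcription at 37 °C. Reverse transcription with a template-switching oligonucleotide, PCR amplification and deep sequencing followed, and cleavage status came from reads with or without upstream sequence. Relative activity is the fraction cleaved normalised to wild type.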
In the case of CCGCCUUACACUGCCAAUGCCGGUCCCAAGCCCGGAUAAAAGUGGAGGGGGCGG [A7U], the self-cleavage is reported as 0.07. Work on CCGCCUGACACUGCCAAUGCCGGUCCCAAGCCCGGAUAAAAGUGGAGGGGGCCG [A7G G53C] yielded a self-cleavage of 0.06. For CCGCCUGACACUGCCAAUGCCGGUCCCAAGCCCGGAUAAAAGUGGAGGGGGCAG [A7G G53A], the self-cleavage was 0.16. With CCGCCUGACACUGCCAAUGCCGGUCCCAAGCCCGGAUAAAAGUGGAGGGGGCUG [A7G G53U] the self-cleavage was 0.1. With CCGCCUUACACUGCCAAUGCGGGUCCCAAGCCCGGAUAAAAGUGGAGGGGGCGG [A7U C21G] the self-cleavage was 0.05. For CCGCCUUACACUGCCAAUGCUGGUCCCAAGCCCGGAUAAAAGUGGAGGGGGCGG [A7U C21U], the self-cleavage was 0.1. In the case of CCGCCUUACACUGCCAAUGCAGGUCCCAAGCCCGGAUAAAAGUGGAGGGGGCGG [A7U C21A], the self-cleavage is reported as 0.08. For CCGCCUUACACUGCCAAUGCCGGUGCCAAGCCCGGAUAAAAGUGGAGGGGGCGG [A7U C25G], the self-cleavage was 0.08. In the case of CCGCCUUACACUGCCAAUGCCGGUACCAAGCCCGGAUAAAAGUGGAGGGGGCGG [A7U C25A], the self-cleavage is reported as 0.03. CCGCCUUACACUGCCAAUGCCGGUUCCAAGCCCGGAUAAAAGUGGAGGGGGCGG [A7U C25U] gave a self-cleavage of 0.2. Work on CCGCCUUUCACUGCCAAUGCCGGUCCCAAGCCCGGAUAAAAGUGGAGGGGGCGG [A7U A8U] yielded a self-cleavage of 0.07. For CCGCCUUCCACUGCCAAUGCCGGUCCCAAGCCCGGAUAAAAGUGGAGGGGGCGG [A7U A8C], the self-cleavage was 0.02. In the case of CCGCCUUGCACUGCCAAUGCCGGUCCCAAGCCCGGAUAAAAGUGGAGGGGGCGG [A7U A8G], the self-cleavage is reported as 0.09. For CCGCCUGACACCGCCAAUGCCGGUCCCAAGCCCGGAUAAAAGUGGAGGGGGCGG [A7G U12C], the self-cleavage was 0.1. Work on CCGCCUGACACGGCCAAUGCCGGUCCCAAGCCCGGAUAAAAGUGGAGGGGGCGG [A7G U12G] yielded a self-cleavage of 0.12. Work on CCGCCUGACACAGCCAAUGCCGGUCCCAAGCCCGGAUAAAAGUGGAGGGGGCGG [A7G U12A] yielded a self-cleavage of 0.16. In the case of CCGCCUUACACUGCCAAUGGCGGUCCCAAGCCCGGAUAAAAGUGGAGGGGGCGG [A7U C20G], the self-cleavage is reported as 0.11. With CCGCCUUACACUGCCAAUGACGGUCCCAAGCCCGGAUAAAAGUGGAGGGGGCGG [A7U C20A] the self-cleavage was 0.06. Work on CCGCCUUACACUGCCAAUGUCGGUCCCAAGCCCGGAUAAAAGUGGAGGGGGCGG [A7U C20U] yielded a self-cleavage of 0.09. Variant CCGCCUUAAACUGCCAAUGCCGGUCCCAAGCCCGGAUAAAAGUGGAGGGGGCGG [A7U C9A] has a self-cleavage of 0.05. CCGCCUUAUACUGCCAAUGCCGGUCCCAAGCCCGGAUAAAAGUGGAGGGGGCGG [A7U C9U] gave a self-cleavage of 0.04. With CCGCCUUAGACUGCCAAUGCCGGUCCCAAGCCCGGAUAAAAGUGGAGGGGGCGG [A7U C9G] the self-cleavage was 0.05. Variant CCGCCUGACACUGCCAAUGCCGGUCCCAAGCCCGGAUAAAAGUGGAGGGGGCGA [A7G G54A] has a self-cleavage of 0.19. In the case of CCGCCUGACACUGCCAAUGCCGGUCCCAAGCCCGGAUAAAAGUGGAGGGGGCGC [A7G G54C], the self-cleavage is reported as 0.17. Variant CCGCCUGACACUGCCAAUGCCGGUCCCAAGCCCGGAUAAAAGUGGAGGGGGCGU [A7G G54U] has a self-cleavage of 0.36. In the case of CCGCCUGACACUGCCAAUGCCGGUCCCAAGCCCGGAAAAAAGUGGAGGGGGCGG [A7G U37A], the self-cleavage is reported as 0.27. Work on CCGCCUGACACUGCCAAUGCCGGUCCCAAGCCCGGACAAAAGUGGAGGGGGCGG [A7G U37C] yielded a self-cleavage of 0.46. Work on CCGCCUGACACUGCCAAUGCCGGUCCCAAGCCCGGAGAAAAGUGGAGGGGGCGG [A7G U37G] yielded a self-cleavage of 0.58. CCGCCUGACACUGCCAACGCCGGUCCCAAGCCCGGAUAAAAGUGGAGGGGGCGG [A7G U18C] showed a self-cleavage of 0.25. Variant CCGCCUGACACUGCCAAAGCCGGUCCCAAGCCCGGAUAAAAGUGGAGGGGGCGG [A7G U18A] has a self-cleavage of 0.38. In the case of CCGCCUGACACUGCCAAGGCCGGUCCCAAGCCCGGAUAAAAGUGGAGGGGGCGG [A7G U18G], the self-cleavage is reported as 0.49. In the case of CCGCCUUACAAUGCCAAUGCCGGUCCCAAGCCCGGAUAAAAGUGGAGGGGGCGG [A7U C11A], the self-cleavage is reported as 0.08. Variant CCGCCUUACAGUGCCAAUGCCGGUCCCAAGCCCGGAUAAAAGUGGAGGGGGCGG [A7U C11G] has a self-cleavage of 0.06. CCGCCUUACAUUGCCAAUGCCGGUCCCAAGCCCGGAUAAAAGUGGAGGGGGCGG [A7U C11U] gave a self-cleavage of 0.05. In the case of CCGCCUGACACUGCCAAUGCCGGUCCCAAGCCCGGAUAAAAGAGGAGGGGGCGG [A7G U43A], the self-cleavage is reported as 0.2. With CCGCCUGACACUGCCAAUGCCGGUCCCAAGCCCGGAUAAAAGCGGAGGGGGCGG [A7G U43C] the self-cleavage was 0.12. For CCGCCUGACACUGCCAAUGCCGGUCCCAAGCCCGGAUAAAAGGGGAGGGGGCGG [A7G U43G], the self-cleavage was 0.11. In the case of CCGCCUGACACUGCCAAUGCCGGUCCCAAGCCCGGAUAAAAGUGGAGGGGCCGG [A7G G51C], the self-cleavage is reported as 0.05. CCGCCUGACACUGCCAAUGCCGGUCCCAAGCCCGGAUAAAAGUGGAGGGGACGG [A7G G51A] showed a self-cleavage of 0.12. For CCGCCUGACACUGCCAAUGCCGGUCCCAAGCCCGGAUAAAAGUGGAGGGGUCGG [A7G G51U], the self-cleavage was 0.08. CCGCCUGACACUGCCAAUGCCGGGCCCAAGCCCGGAUAAAAGUGGAGGGGGCGG [A7G U24G] gave a self-cleavage of 0.04. For CCGCCUGACACUGCCAAUGCCGGACCCAAGCCCGGAUAAAAGUGGAGGGGGCGG [A7G U24A], the self-cleavage was 0.08. Work on CCGCCUGACACUGCCAAUGCCGGCCCCAAGCCCGGAUAAAAGUGGAGGGGGCGG [A7G U24C] yielded a self-cleavage of 0.07. In the case of CCGCCUUACACUGGCAAUGCCGGUCCCAAGCCCGGAUAAAAGUGGAGGGGGCGG [A7U C14G], the self-cleavage is reported as 0.23. CCGCCUUACACUGUCAAUGCCGGUCCCAAGCCCGGAUAAAAGUGGAGGGGGCGG [A7U C14U] gave a self-cleavage of 0.07. For CCGCCUUACACUGACAAUGCCGGUCCCAAGCCCGGAUAAAAGUGGAGGGGGCGG [A7U C14A], the self-cleavage was 0.03. Work on CCGCCUUACACUGCGAAUGCCGGUCCCAAGCCCGGAUAAAAGUGGAGGGGGCGG [A7U C15G] yielded a self-cleavage of 0.11. CCGCCUUACACUGCAAAUGCCGGUCCCAAGCCCGGAUAAAAGUGGAGGGGGCGG [A7U C15A] showed a self-cleavage of 0.06. With CCGCCUUACACUGCUAAUGCCGGUCCCAAGCCCGGAUAAAAGUGGAGGGGGCGG [A7U C15U] the self-cleavage was 0.06.

From the RNAGym collection of RNA variant scans (doi:10.1002/anie.201605470)
